Here are results for six compounds from ChEMBL document CHEMBL4052679, “Design, synthesis and biological evaluation of novel indolin-2-ones as potent anticancer compounds” (Bioorg Med Chem Lett, 2017).

The test system of assay [1] is BGC-823. Kind of assay: Growth inhibition of human BGC823 cells incubated for 3 days by MTT assay. The settings on record: BGC-823, 72 h. (In general: Tetrazolium dyes change colour on reduction, which living cells bring about.)
In assay [2] the test system is MDA-MB-231. Briefly: Growth inhibition of human MDA-MB-231 cells incubated for 3 days by SRB assay. Type of assay: functional, cell-based. The settings on record: MDA-MB-231, 72 h.
The next assay relates to A549. Briefly: Growth inhibition of human A549 cells incubated for 3 days by SRB assay. The settings on record: A549, 72 h. Format: functional, cell-based. (In general: Sulforhodamine B stains cellular protein and so reports cell mass.)
For the next assay, the system named is MCF7. Kind of assay: Growth inhibition of human MCF7 cells incubated for 3 days by SRB assay. Type of assay: functional, cell-based. The note with it: MCF7, 72 h.
Assay [3] has as its system A2780. Briefly: Growth inhibition of human A2780 cells incubated for 3 days by MTT assay. The note with it: A2780, 72 h.
Assay [4] deals with MDA-MB-231. Kind of assay: Induction of cell cycle arrest in human MDA-MB-231 cells assessed as increase in accumulation at subG1 phase at 5 times IC50 incubated for 24 hrs by propidium iodide staining based flow cytometry. Type of assay: functional. In a few lines: (§1)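 MDA-MB-231 cells exposed 24 h. Combretastatin A-4 at 200 nM served as reference for G2/M arrest. Cells were then fixed, stained with propidium iodide, and phase distribution was read on a flow cytometer.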
On the technique in general: A flow cytometer gives signals particle by particle.

Assay [5] deals with CDK9/cyclin T1 (Homo sapiens) (UniProt O60563+P50750). Briefly: Inhibition of CDK9/Cyclin T1 (unknown origin) at 10 uM. Type of assay: protein-complex assay.
Assay [6] relates to HepG2. Briefly: Growth inhibition of human HepG2 cells incubated for 3 days by MTT assay. The note with it: HepG2, 72 h.
Another assay deals with KB. Kind of assay: Growth inhibition of human KB cells incubated for 3 days by SRB assay. Type of assay: functional, cell-based. The settings on record: 72 h.
Assay [7] relates to HCT-116. Kind of assay: Growth inhibition of human HCT116 cells incubated for 3 days by MTT assay. The settings on record: HCT-116, 72 h.
For assay [8], the target named is Cyclin-dependent kinase 2/cyclin E1 (Homo sapiens) (UniProt P24864+P24941). Briefly: Inhibition of CDK2/Cyclin E1 (unknown origin) at 10 uM. Type of assay: protein-complex assay.
Assay [9] in a line: Growth inhibition of human KBVIN cells incubated for 3 days by SRB assay. Format: functional, cell-based. The settings on record: 72 h.
Assay [10] has as its system NCI-H1650. Kind of assay: Growth inhibition of human NCI-H1650 cells incubated for 3 days by MTT assay. The note with it: NCI-H1650, 72 h.
Assay [11] deals with HepG2. Briefly: Growth inhibition of human HepG2 cells at 10 uM incubated for 3 days by MTT assay.
Assay [12] deals with A2780. Briefly: Growth inhibition of human A2780 cells at 10 uM incubated for 3 days by MTT assay.
For assay [13], the system named is NCI-H1650. Kind of assay: Growth inhibition of human NCI-H1650 cells at 10 uM incubated for 3 days by MTT assay.
In assay [14] the test system is HCT-116. Kind of assay: Growth inhibition of human HCT116 cells at 10 uM incubated for 3 days by MTT assay.
Assay [15] concerns BGC-823. Kind of assay: Growth inhibition of human BGC823 cells at 10 uM incubated for 3 days by MTT assay.
Assay [16] relates to MDA-MB-231. Briefly: Induction of cell cycle arrest in human MDA-MB-231 cells assessed as increase in accumulation at G2/M phase at 5 times IC50 incubated for 24 hrs by propidium iodide staining based flow cytometry. Format: functional. The gist of the method:
as §1

For a further assay, the species on record is Homo sapiens. Briefly: Induction of microtubule destabilization in human MDA-MB-231 cells at 5 times IC50 incubated for 24 hrs by fluorescent microscopy. Type of assay: cell-based. In a few lines: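 MDA-MB-231 cells treated 24 h alongside a DMSO control. Cells were fixed and immunostained for α-tubulin and phosphorylated histone H3, with DAPI for DNA. The microtubule network was judged in interphase cells (phospho-H3-negative) by confocal fluorescence microscopy with ×63 or ×40 objectives.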

Active and inactive are the calls of the source. The calls are words filed in the database; no cut-off is given here.

By IC50 is commonly meant the point on the concentration scale where inhibition reaches its midpoint. Low readings indicate greater potency, high ones weaker potency.

As for `CN1CCN(c2cccc(N/C=C3\C(=O)Nc4ccc(NC(=O)c5c(F)cccc5F)cc43)c2)CC1`, the IC50 with BGC-823 [1] was 2.67 µM; with MDA-MB-231 [2] it was 4.43 µM; in the assay on A549, 4.75 µM; in the assay on MCF7, 4.44 µM; in the assay with A2780 [3], 2030 nM; in the assay on HepG2 [6] it was 3030 nM. Moreover, the IC50 in the assay on KB amounted to 4.4 µM; in the assay on HCT-116 [7] it was 2150 nM; in [9], 7.86 µM; in the assay with NCI-H1650 [10], 1630 nM. The result in the assay on MDA-MB-231 [4] was Active. The inhibition entry in [5] and in [8] was “inactive” throughout.

On to `O=C1Nc2ccc(F)cc2/C1=C\C(=O)c1ccco1`, for which the “growth inhibition (GI)” value in the assay with HepG2 [11], in the assay with A2780 [12], in the assay with NCI-H1650 [13], in the assay on HCT-116 [14] and with BGC-823 [15] was “inactive” throughout. The inhibition entry in [5] and in assay [8] was “inactive” each time.

As to `O=C1Nc2ccc(F)cc2/C1=C\C(=O)c1cc(Cl)sc1Cl`, the “growth inhibition (GI)” value in the assay on HepG2 [11], in the assay with A2780 [12], in the assay with NCI-H1650 [13], in the assay on HCT-116 [14] and in the assay with BGC-823 [15] was “inactive” in each case. In addition, the inhibition entry in assay [5] and in assay [8] was “inactive” throughout.

`O=C1Nc2ccccc2/C1=C1/Nc2ccccc2/C1=N\O`: the result in the assay with MDA-MB-231 [16] was Active. In addition, the half-inhibitory concentration (IC50) was 7.59 µM in the assay on MDA-MB-231 [2]; 5.82 µM in the assay with A549; 6.81 µM with MCF7; 5.34 µM in the assay on KB; 5.17 µM in [9]. Besides, the “growth inhibition (GI)” value in the assay with HepG2 [11], in the assay on A2780 [12], in the assay on NCI-H1650 [13], in the assay with HCT-116 [14] and in the assay on BGC-823 [15] was “inactive” in each case. In addition, in the assay filed under Homo sapiens, the result was inactive.

Consider `O=C1Nc2ccc(F)cc2/C1=C\C(=O)c1nccs1`, for which the “growth inhibition (GI)” value in the assay with HepG2 [11], in the assay on A2780 [12], with NCI-H1650 [13], with HCT-116 [14] and in the assay with BGC-823 [15] was “inactive” each time. The inhibition entry in assay [5] and in [8] was “inactive” in each case.

With `O=C1Nc2ccc(F)cc2/C1=C\C(=O)c1ccc2c(c1)OCO2`, the outcome in the assay on MDA-MB-231 [16] and in the assay listed under Homo sapiens was Active. Besides, the IC50 in the assay with BGC-823 [1] was 4.09 µM; in the assay on MDA-MB-231 [2], 5.31 µM; in the assay with A549, greater than 10 µM; in the assay with MCF7, greater than 10 µM; in the assay on A2780 [3] it was 1120 nM; in the assay on HepG2 [6], 2280 nM. The concentration for half-maximal inhibition (IC50) with KB was greater than 10 µM; in the assay with HCT-116 [7], 760 nM; in assay [9], greater than 10 µM; with NCI-H1650 [10] it was 1220 nM. The inhibition result in [5] and in assay [8] was “inactive” throughout.
